Active and inactive are the calls of the source. The calls are words filed in the database; no cut-off is given here.
Experiments:
A-375 [1] = experiment: Antimigratory activity in human A375 cells assessed as wound closure at 5 nM after 22 hrs (reference value: 60.7 +/- […]); assay type: functional
A-375 [2] = experiment: Antimigratory activity in human A375 cells assessed as wound closure at 25 nM after 22 hrs (reference value: 60.7 +/- […]); assay type: functional
RPMI-7951 [3] = experiment: Antimigratory activity in human RPMI7951 cells assessed as wound closure at 25 nM after 18 hrs (reference value: 71.8 +/- 1.8%); assay type: functional
RPMI-7951 [4] = experiment: Antimigratory activity in human RPMI7951 cells at 5 nM after 18 hrs by wound healing assay; assay type: functional, cell-based
A-375 [5] = experiment: Cytotoxicity against human A375 cells after 72 hrs by MTS assay; assay type: functional, cell-based; settings: A-375, 72 h
In short: (§1)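 Melanoma cells grown in DMEM with 10% FBS and seeded at 1800–3500 cells per well, then incubated overnight. Cells treated for 72 h with 10 concentrations from 0.03 nM to 1 μM, with DMSO vehicle, in four replicates. MTS added for at least 1 h at 37 °C and absorbance read at 490 nm. IC50 obtained by nonlinear regression.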

M14 = experiment: Cytotoxicity against human M14 cells after 72 hrs by MTS assay; assay type: functional, cell-based; settings: M14, 72 h; in short: as §1
RPMI-7951 [6] = experiment: Cytotoxicity against human RPMI7951 cells after 72 hrs by MTS assay; assay type: functional, cell-based; settings: RPMI-7951, 72 h; in short: as §1
Liver = experiment: Half life in human liver microsomes by UPLC-MS analysis; assay type: ADME, microsome
In short: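 Compound at 10 mM in DMSO diluted into human liver microsomes (0.6381 mg/mL protein) in 0.1 M potassium phosphate pH 7.4 with EDTA. NADPH regenerating system added, incubated at 37 °C for 0–4 h in triplicate. Quenched with cold acetonitrile containing warfarin as internal standard, analysed by UPLC–MS SIR. ke from log-linear regression; t1/2 = ln 2/ke.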

[7] = Acute toxicity in nude mouse administered as qd for 5 days; settings: in vivo
In short: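 Nude mice, 6–8 weeks old; compound formulated in PEG300 and given as five continuous daily administrations, then monitored for acute toxicity. A single-dose acute MTD was estimated first.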

A-375 [8] = experiment: Antitumor activity against human A375 cells xenografted in nude mouse assessed as tumor growth inhibition at 15 mg/kg, ip administered every other day for 2 weeks relative to control; assay type: functional; settings: A-375, ip, 336 h, read-out: TGI
In short: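 Nude mice 6–8 weeks old; 2 × 10^6 A375 cells in FBS-free medium with Matrigel injected sc into dorsal flank. At about 100 mm3 mice were randomized, n = 8. Drug in 2:1 PEG300/PBS given ip every other day. Volume measured by caliper three times weekly (a × b2 × 0.5).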

A-375 [9] = experiment: Antitumor activity against human A375 cells xenografted in nude mouse assessed as decrease in tumor weight at 30 mg/kg, ip administered every other day for 2 weeks; assay type: functional, organism-based; settings: 15 mg/kg, in the assay text read “at 15 mg/kg” for “at 30 mg/kg”
In short: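 Nude mice (6–8 weeks) injected subcutaneously in dorsal flank with 2 × 10^6 A375 cells in Matrigel. At ~100 mm3, randomized (n = 8). Compound given ip every other day in 2:1 PEG300/PBS; vehicle equal parts PEG300/PBS. Tumors weighed at sacrifice; mean ± SEM, ANOVA with Dunnett's test versus vehicle.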

A-375 [10] = experiment: Induction of apoptosis in human A375 cells xenografted in nude mouse assessed as increase in cleaved caspase-3 levels at 15 mg/kg, ip administered every other day for 2 weeks by immunohistochemical analysis; assay type: functional, organism-based
In short: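 Formalin-fixed, paraffin-embedded A375 xenograft tumors from mice dosed ip every other day (2:1 PEG300/PBS). Serial sections immunostained with rabbit anti-cleaved caspase 3 antibody by the ABC-DAB method.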

A-375 [11] = experiment: Induction of morphological changes in human A375 cells xenografted in nude mouse assessed as less microvessel density at 15 mg/kg, ip administered every other day for 2 weeks by immunohistochemical analysis; assay type: functional, organism-based
Tubulin (Sus scrofa) = experiment: Inhibition of tubulin (porcine brain) polymerization measured every min for 50 mins
Homo sapiens [12] = species: Homo sapiens; experiment: Inhibition of tubulin polymerization in human WM164 cells assessed as fragmentation of microtubules at 100 nM after 18 hrs using DAPI by immunofluorescence-based confocal microscopic method; assay type: cell-based
In short: (§2)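 WM164 cells on glass coverslips (125 000 cells/well), incubated overnight, treated 18 h with 100 nM compound or DMSO vehicle. Stained with anti-α-tubulin and Alexa Fluor 647 anti-mouse IgG, mounted in DAPI-containing medium, and imaged by confocal microscopy.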

Homo sapiens [13] = species: Homo sapiens; experiment: Inhibition of tubulin polymerization in human WM164 cells assessed as decrease in polymeric tubulin filaments at 100 nM after 18 hrs using DAPI by immunofluorescence-based confocal microscopic method; assay type: cell-based; in short: as §2
Homo sapiens [14] = species: Homo sapiens; experiment: Inhibition of tubulin polymerization in human WM164 cells assessed as increase in cytoplasmic soluble tubulin levels at 100 nM after 18 hrs using DAPI by immunofluorescence-based confocal microscopic method; assay type: cell-based; in short: as §2
PC-3 = experiment: Cytotoxicity against human PC3 cells after 72 hrs by MTS assay; assay type: functional, cell-based; settings: PC-3, 72 h
In short: (§3)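 Cells treated 72 h at 10 concentrations, 0.03 nM–1 μM, n = 4. MTS read at 490 nm; IC50 by nonlinear regression. RI = resistant IC50 / parental IC50.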

[15] = Cytotoxicity against human PC3-TxR cells after 72 hrs by MTS assay; assay type: functional, cell-based; in short: as §3
[16] = Resistance index, ratio of IC50 for human PC3-TxR cells to IC50 for human PC3 cells; assay type: functional
In short: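 Cells were treated 72 h with 10 concentrations from 0.03 nM to 1 μM, four replicates, A490 read. IC50 by nonlinear regression. RI = IC50 resistant / IC50 parental.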

DU-145 = experiment: Cytotoxicity against human DU145 cells after 72 hrs by MTS assay; assay type: functional, cell-based; settings: DU-145, 72 h; in short: as §3
[17] = Cytotoxicity against human DU145-TxR cells after 72 hrs by MTS assay; assay type: functional, cell-based; in short: as §3
[18] = Resistance index, ratio of IC50 for human DU145-TxR cells to IC50 for human DU145 cells; assay type: functional; in short: as §3

SMILES | IC50 (A-375 [5]) | IC50 (M14) | IC50 (RPMI-7951 [6]) | further results
COc1cc2c(c(OC)c1OC)-c1ccc(OC)c(=O)cc1[C@@H](NC(C)=O)CC2 [COLCHICINE] | – | – | – | Activity (A-375 [1]): 46%; Activity (A-375 [2]): 20.7%; Activity (RPMI-7951 [3]): 42.8%; Activity (RPMI-7951 [4]): inactive
COc1ccc2c(c1)CCCN2c1nc(Cl)nc2ncn(C)c12 | 39.6 nM | 41.2 nM | 58.9 nM | –
COc1ccc2c(c1)CCCN2c1nc(Cl)nc2c(C)csc12 | 49 nM | 52.6 nM | 91.3 nM | –
COc1ccc2c(c1)CCCN2c1nc(Cl)nc2ccoc12 | 3.2 nM | 3.3 nM | 5.1 nM | t1/2 (Liver): 19.2 min; MTD at 120 h [7]: 30 mg/kg; inhibition in vivo at 15 mg/kg (A-375 [8]): 66.5%; Activity (A-375 [9]): Active; Activity (A-375 [10]): Active; Activity (A-375 [11]): Active; inhibition (Tubulin (Sus scrofa)): Dose-dependent effect
COc1cc(N(C)c2nc(Cl)nc3ncccc23)cc(OC)c1OC | > 1000 nM | > 1000 nM | > 1000 nM | –
COc1ccc2c(c1)CCCN2c1nc(C)nc2[nH]ncc12 | > 1000 nM | > 1000 nM | > 1000 nM | –
COc1ccc2c(c1)CCCN2c1nc(C)nc2onc(C)c12 | 16.1 nM | 18.8 nM | 17.6 nM | t1/2 (Liver): 51.6 min
CC(=O)O[C@@]12CO[C@@H]1C[C@H](O)[C@@]1(C)C(=O)[C@H](O)C3=C(C)[C@@H](OC(=O)[C@H](O)[C@@H](NC(=O)OC(C)(C)C)c4ccccc4)C[C@@](O)([C@@H](OC(=O)c4ccccc4)[C@H]21)C3(C)C [DOCETAXEL ANHYDROUS] | – | – | – | inhibition (Homo sapiens [12]): inactive; inhibition (Homo sapiens [13]): inactive; inhibition (Homo sapiens [14]): inactive; IC50 (PC-3): 0.5 nM; IC50 [15]: 27.9 nM; Ratio IC50 [16]: 55.8; IC50 (DU-145): 0.1 nM; IC50 [17]: 352 nM; Ratio IC50 [18]: >3523
COc1ccc2c(c1)CCCN2c1nc(Cl)nc2cccnc12 | 4 nM | 4.2 nM | 4.4 nM | –
